Test results: ChEMBL document CHEMBL5137074 (J Med Chem, 2022)

Legend:
Ephrin type-B receptor 3 = target: T1, Ephrin type-B receptor 3 (Homo sapiens, UniProt P54753); test: Inhibition of full length Nano-luc fused EPHB3 in human HEK-293T cells incubated for 2 hrs by cell based NanoBRET target engagement assay
T1 sequence (P54753 whole entry): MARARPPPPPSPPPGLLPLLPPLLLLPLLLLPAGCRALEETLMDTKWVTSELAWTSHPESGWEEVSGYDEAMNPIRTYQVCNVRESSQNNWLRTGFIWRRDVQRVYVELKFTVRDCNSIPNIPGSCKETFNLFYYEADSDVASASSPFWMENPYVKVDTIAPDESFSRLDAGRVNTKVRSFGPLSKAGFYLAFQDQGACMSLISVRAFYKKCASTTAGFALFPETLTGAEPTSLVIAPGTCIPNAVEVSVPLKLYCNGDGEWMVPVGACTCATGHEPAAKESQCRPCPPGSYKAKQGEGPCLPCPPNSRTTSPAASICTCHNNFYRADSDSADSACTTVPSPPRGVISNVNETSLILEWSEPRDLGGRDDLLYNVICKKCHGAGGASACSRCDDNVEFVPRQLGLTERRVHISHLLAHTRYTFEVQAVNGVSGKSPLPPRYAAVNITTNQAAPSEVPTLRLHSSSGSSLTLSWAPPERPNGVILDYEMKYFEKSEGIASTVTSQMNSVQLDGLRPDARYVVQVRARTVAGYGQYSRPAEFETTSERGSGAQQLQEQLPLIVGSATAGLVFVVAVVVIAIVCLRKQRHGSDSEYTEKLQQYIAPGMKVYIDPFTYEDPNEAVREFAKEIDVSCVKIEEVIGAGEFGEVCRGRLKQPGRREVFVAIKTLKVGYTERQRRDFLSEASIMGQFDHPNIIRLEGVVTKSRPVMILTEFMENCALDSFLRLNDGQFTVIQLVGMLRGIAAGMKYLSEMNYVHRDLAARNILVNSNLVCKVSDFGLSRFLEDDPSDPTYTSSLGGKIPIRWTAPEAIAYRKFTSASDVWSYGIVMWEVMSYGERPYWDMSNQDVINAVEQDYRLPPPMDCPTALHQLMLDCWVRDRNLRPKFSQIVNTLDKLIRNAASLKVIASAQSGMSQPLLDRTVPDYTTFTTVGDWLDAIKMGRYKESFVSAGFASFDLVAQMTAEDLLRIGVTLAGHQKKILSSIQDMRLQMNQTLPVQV
Outline: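 HEK293T cells transiently transfected with the NanoLuc–kinase fusion vector plus carrier DNA and left overnight at 37 °C/5% CO2. Cells were resuspended in phenol red-free Opti-MEM at 17000 cells/well with the tracer. They were then exposed to compound for 2 h at 37 °C, and substrate/inhibitor mix was added. Acceptor (610 nm) and donor (450 nm) emissions were read.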

Wee1-like protein kinase = Wee1-like protein kinase (Homo sapiens, UniProt P30291); test: Inhibition of WEE1 (unknown origin)
Cytochrome P450 2D6 = Cytochrome P450 2D6 (Homo sapiens, UniProt P10635); test: Inhibition of CYP2D6 (unknown origin)
[1] = Apparent permeability across apical to basolateral side in human Caco-2 cells
[2] = rat, in vivo, iv, 1 mg/kg, 24 h
[3] = rat, in vivo, po, 5 mg/kg, 24 h
Cytochrome P450 2C9 = Cytochrome P450 2C9 (Homo sapiens, UniProt P11712); test: Inhibition of CYP2C9 (unknown origin)
[4] = Metabolic stability in human hepatocytes assessed as intrinsic clearance measured per 10^6 cells
[5] = Plasma protein binding in rat at 1 uM
Cytochrome P450 3A4 [6] = target: T2, Cytochrome P450 3A4 (Homo sapiens, UniProt P08684); test: Inhibition of CYP3A4 (unknown origin)
[7] = target: T3, Membrane-associated tyrosine- and threonine-specific cdc2-inhibitory kinase (Homo sapiens, UniProt Q99640)
T3 sequence (Q99640 whole entry): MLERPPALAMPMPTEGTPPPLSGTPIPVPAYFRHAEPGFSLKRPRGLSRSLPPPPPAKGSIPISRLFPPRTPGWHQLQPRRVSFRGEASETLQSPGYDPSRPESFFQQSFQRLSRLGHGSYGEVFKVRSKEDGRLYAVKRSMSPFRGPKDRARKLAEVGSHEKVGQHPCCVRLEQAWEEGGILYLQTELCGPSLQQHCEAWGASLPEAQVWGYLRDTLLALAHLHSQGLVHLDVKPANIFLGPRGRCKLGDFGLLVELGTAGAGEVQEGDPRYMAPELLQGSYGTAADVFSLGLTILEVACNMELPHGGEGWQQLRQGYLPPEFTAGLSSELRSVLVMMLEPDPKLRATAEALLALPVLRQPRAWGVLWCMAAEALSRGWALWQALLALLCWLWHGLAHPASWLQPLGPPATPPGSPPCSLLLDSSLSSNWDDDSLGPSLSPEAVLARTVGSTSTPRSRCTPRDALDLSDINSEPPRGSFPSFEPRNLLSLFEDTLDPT

[8] = Toxicity in SCID/Beige mouse xenografted with OVCAR-3 cells assessed as reduction in food consumption at 15 to 300 ppm incorporated with chow diet measured upto 21 days; format: cell-based; conditions: in vivo, po, 504 h, dose 15-300 ppm, time < 21 day
Outline: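 The drug was dissolved in acetone and mixed into rodent meal at 300 ppm, then diluted with untreated feed to lower levels. Xenografted SCID-beige mice were acclimatised to blank chow, then fed 15, 50 or 300 ppm chow for 21 days. The two-day mean chow consumption was compared with mice on blank chow.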

[9] = Unbound Cmax in SCID/Beige mouse xenografted with OVCAR-3 cells at 50 ppm incorporated with chow diet; format: ADME; conditions: po
Outline: (§1)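 OVCAR3-bearing SCID-beige mice were fed drug-formulated chow. Whole blood was sampled at 6:30am and 4:30pm on days 2, 5 and 22 and quantified by LC-MS/MS. Blood levels were converted to free plasma levels using blood/plasma ratio 1.2 and CD-1 plasma fu 0.185. […] Time over EC90 was referenced to the tumour pCDK1(Thr14) EC90.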

Cytochrome P450 3A4 [10] = target: T2, Cytochrome P450 3A4; test: Induction of CYP3A4 in human hepatocytes at 3 uM relative to rifampicin; format: ADME, cell-based, Hepatocyte
Outline: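 Single-donor human hepatocytes exposed at 3 μM. CYP3A4 induction expressed as % of the 10 μM rifampicin positive control.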

[11] = target: Voltage-gated inwardly rectifying potassium channel KCNH2 (Homo sapiens, UniProt Q12809); test: Inhibition of human ERG by patch-clamp assay; format: toxicity
[12] = In vivo inhibition of PKMYT1 in SCID/Beige mouse xenografted with human OVCAR-3 cells assessed as inhibition of CDK1 phosphorylation measured upto 10 hrs post oral dose by ELISA method; format: functional
Outline: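 OVCAR3 tumours were collected 2, 6 and 10 h after oral BID dosing (n=4/group/time point). They were homogenised in Tris lysis buffer with protease and phosphatase inhibitors. pCDK1(Thr14) was measured by sandwich ELISA with an anti-CDK1 capture antibody, an anti-CDK1-pT14 detector and an anti-rabbit HRP secondary, read at 450 nm. Signal was expressed relative to vehicle, and the free-plasma EC50 was derived by non-linear dose-response fitting.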

OVCAR-3 [13] = test: Antitumor activity against human OVCAR-3 cells xenografted in SCID/Beige mouse assessed as reduction in tumor growth measured upto 20 days by digital caliper method; format: functional, cell-based; conditions: dose 15-300 ppm, time <= 21.0 day, DDE = dose-dependent effect, in the assay text read “upto 21 days” for “upto 20 days”
Outline: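 Female SCID-beige mice (5–7 weeks) were implanted in the right flank with 5×10^6 OVCAR3 cells in 1:1 matrigel:media. At 100–150 mm3 they were randomised (n=8/group) and acclimatised to blank chow for 3–5 days. They then received drug-formulated chow at 15, 50 or 300 ppm for 21 days. Tumours were measured by caliper, with volume = 0.52×L×W2. TGI was calculated from group means at day 0 and the last day versus vehicle.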

[14] = Stability in SCID/Beige mouse plasma assessed as unbound compound at 50 to 300 ppm simulated dose incorporated with chow diet measured on 22 day; format: ADME; conditions: in vivo, po, dose 50-300 ppm; outline: as §1
[15] = Toxicity in SCID/Beige mouse xenografted with OVCAR-3 cells assessed as tolerated dose at 300 ppm measured upto 21 days; format: cell-based; conditions: in vivo, 504 h, time < 21 day
Outline: (§2)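 OVCAR3 flank xenografts in female SCID-beige mice (n=8) given drug-formulated chow for 21 days after blank-chow acclimatization. Individual body weight change relative to day 0 = (BWlast−BWday0)/BWday0 ×100. Food consumption was also monitored as two-day mean chow intake.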

[16] = Oral bioavailability in CD-1 mouse at 2.5 to 5 mg/kg measured upto 24 hrs by HPLC-LCMS analysis; format: ADME, organism-based; conditions: in vivo, dose 2.5-5 mg/kg
Outline: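 Female CD1 mice (20–30 g) dosed IV at 1 mg/kg as a solution. Oral dosing at 2.5 or 5 mg/kg as a suspension in 0.5% methyl cellulose. […] Non-compartmental analysis.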

OVCAR-3 [17] = test: Antitumor activity against human OVCAR-3 cells xenografted in SCID/Beige mouse assessed as time over EC90 concentration at 15 ppm incorporated with chow diet; format: functional; outline: as §1
[18] = Oral bioavailability in Cynomolgous monkey at 1 mg/kg measured upto 24 hrs by reversed phase LCMS analysis; format: ADME, organism-based, Macaca fascicularis; conditions: cynomolgus monkey, in vivo
[19] = Toxicity in SCID/Beige mouse xenografted with OVCAR-3 cells assessed as change in body weight at 300 ppm measured upto 21 days; format: cell-based; conditions: in vivo, 504 h, time < 21 day; outline: as §2

Sequence of Wee1-like protein kinase (P30291 whole entry): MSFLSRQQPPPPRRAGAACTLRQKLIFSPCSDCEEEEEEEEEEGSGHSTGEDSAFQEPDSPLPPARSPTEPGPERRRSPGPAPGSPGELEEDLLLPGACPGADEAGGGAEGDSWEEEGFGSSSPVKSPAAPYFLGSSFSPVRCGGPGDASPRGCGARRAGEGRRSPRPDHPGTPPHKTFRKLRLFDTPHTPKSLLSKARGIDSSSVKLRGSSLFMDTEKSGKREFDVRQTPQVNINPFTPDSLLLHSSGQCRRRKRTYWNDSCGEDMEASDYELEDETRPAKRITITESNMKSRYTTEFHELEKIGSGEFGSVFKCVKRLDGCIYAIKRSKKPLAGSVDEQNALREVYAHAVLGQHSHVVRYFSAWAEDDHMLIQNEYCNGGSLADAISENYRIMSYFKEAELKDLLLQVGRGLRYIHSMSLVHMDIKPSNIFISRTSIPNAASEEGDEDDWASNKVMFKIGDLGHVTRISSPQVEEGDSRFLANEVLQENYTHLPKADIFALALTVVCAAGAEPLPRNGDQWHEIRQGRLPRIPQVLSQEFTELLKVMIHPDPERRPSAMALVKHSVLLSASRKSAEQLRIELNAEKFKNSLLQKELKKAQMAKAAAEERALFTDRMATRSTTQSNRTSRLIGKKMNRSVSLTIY
T2 sequence (P08684 whole entry): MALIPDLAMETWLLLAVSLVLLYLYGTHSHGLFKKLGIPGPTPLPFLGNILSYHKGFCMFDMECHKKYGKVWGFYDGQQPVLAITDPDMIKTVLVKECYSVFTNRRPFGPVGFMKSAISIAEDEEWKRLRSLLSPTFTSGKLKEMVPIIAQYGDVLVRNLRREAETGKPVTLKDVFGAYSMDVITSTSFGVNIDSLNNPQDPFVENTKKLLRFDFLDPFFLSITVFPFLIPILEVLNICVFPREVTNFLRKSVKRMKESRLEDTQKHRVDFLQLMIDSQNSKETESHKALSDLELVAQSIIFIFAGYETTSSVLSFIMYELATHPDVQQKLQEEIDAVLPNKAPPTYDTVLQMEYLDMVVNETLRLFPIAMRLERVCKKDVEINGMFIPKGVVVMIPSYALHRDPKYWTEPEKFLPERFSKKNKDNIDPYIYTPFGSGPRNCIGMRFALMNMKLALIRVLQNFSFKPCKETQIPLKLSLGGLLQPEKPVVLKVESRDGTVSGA
Sequence of Cytochrome P450 2C9 (P11712 whole entry): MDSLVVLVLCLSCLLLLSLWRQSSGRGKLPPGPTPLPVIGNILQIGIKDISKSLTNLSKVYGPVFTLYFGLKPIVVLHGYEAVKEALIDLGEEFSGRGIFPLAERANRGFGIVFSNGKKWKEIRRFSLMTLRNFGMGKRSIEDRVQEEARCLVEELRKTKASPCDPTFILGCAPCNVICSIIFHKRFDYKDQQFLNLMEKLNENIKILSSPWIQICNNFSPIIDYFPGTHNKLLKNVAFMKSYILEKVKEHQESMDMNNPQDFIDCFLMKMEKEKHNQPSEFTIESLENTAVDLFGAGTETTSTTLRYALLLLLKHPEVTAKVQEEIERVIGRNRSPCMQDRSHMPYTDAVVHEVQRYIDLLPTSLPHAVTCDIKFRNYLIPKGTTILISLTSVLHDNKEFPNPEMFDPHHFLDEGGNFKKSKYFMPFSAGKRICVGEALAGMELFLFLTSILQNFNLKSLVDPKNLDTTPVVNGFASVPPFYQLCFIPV
Sequence of Cytochrome P450 2D6 (P10635 whole entry): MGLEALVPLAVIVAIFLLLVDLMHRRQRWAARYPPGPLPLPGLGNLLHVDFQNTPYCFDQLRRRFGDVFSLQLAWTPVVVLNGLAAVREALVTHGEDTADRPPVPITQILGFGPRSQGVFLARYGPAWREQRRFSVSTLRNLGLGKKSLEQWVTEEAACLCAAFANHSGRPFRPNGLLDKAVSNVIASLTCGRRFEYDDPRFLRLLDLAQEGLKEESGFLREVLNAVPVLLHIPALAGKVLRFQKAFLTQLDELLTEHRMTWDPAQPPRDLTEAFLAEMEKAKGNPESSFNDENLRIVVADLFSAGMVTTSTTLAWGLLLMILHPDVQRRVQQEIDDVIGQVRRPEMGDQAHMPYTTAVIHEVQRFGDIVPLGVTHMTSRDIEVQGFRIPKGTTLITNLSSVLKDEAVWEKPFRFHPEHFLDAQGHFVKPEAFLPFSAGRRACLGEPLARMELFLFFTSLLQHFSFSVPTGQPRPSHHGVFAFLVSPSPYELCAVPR
Sequence of Voltage-gated inwardly rectifying potassium channel KCNH2 (Q12809 whole entry): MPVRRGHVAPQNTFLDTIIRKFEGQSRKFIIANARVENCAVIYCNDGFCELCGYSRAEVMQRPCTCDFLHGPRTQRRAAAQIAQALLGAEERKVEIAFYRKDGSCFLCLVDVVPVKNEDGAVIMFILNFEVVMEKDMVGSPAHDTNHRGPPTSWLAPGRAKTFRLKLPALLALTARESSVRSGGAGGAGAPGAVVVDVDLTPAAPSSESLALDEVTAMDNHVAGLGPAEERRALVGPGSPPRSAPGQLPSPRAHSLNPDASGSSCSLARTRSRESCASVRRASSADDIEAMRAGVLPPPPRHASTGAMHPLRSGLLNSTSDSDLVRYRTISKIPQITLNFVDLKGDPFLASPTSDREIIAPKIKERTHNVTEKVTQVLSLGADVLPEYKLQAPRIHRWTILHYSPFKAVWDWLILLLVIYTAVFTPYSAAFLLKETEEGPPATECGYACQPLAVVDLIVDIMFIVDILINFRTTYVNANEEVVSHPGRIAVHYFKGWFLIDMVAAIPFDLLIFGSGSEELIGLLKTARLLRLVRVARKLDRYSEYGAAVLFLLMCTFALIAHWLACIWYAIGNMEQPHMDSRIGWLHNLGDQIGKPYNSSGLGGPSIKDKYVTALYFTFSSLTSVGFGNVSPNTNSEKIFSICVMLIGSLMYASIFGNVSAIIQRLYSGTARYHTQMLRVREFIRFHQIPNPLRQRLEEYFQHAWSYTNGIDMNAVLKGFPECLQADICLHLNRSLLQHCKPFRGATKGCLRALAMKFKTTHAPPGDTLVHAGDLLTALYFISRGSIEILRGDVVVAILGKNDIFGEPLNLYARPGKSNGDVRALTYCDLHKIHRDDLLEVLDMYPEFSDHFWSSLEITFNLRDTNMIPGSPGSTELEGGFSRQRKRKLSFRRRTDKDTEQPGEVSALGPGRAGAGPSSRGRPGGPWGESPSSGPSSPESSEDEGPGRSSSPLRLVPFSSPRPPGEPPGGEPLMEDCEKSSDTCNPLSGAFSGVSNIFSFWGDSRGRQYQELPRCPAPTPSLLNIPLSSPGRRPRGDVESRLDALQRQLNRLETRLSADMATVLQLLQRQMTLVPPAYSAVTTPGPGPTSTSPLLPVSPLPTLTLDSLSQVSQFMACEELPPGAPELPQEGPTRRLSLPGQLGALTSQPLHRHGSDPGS

Q: With `Cc1ccc(O)cc1-n1c(N)c(C(N)=O)c2nc3ccccc3nc21` as the compound, how does the IC50 (Ephrin type-B receptor 3) read?
A: 0.007 µM

Q: What about the IC50 (Wee1-like protein kinase) of the same compound?
A: 3.7 µM

Q: What does the source list for `Cc1ccc(O)c(C)c1-n1c(N)c(C(N)=O)c2nc(N3CCOCC3)cnc21`?
A: IC50 (Cytochrome P450 2D6): > 30 µM; Papp [1]: 5.8 10^-6 cm/s; CL free [2]: 151 mL/min/kg; F [3]: 18%; IC50 (Cytochrome P450 2C9): > 30 µM; CLH [4]: < 3 µL/min; PPB [5]: 62.8%; IC50 (Cytochrome P450 3A4 [6]): > 30 µM

Q: With `NC(=O)c1c(N)n(-c2cccc(O)c2)c2nc3ccccc3nc12` as the compound, how does the IC50 (Wee1-like protein kinase) read?
A: 19.6 µM

Q: For `Cc1c(O)cccc1-n1c(N)c(C(N)=O)c2nc3ccccc3nc21`, which IC50 (Wee1-like protein kinase) is on record?
A: 2.2 µM

Q: With `Cc1ccc(O)c(C)c1-n1c(N)c(C(N)=O)c2nc3cc(Br)ccc3nc21` as the compound, how does the IC50 [7] read?
A: < 0.003 µM

Q: With `Cc1ccc(O)c(C)c1-n1c(N)c(C(N)=O)c2cc(C3CC3)cnc21` as the compound, how does the CL free [2] read?
A: 170 mL/min/kg

Q: What about the F [3] of the same compound?
A: 28%

Q: What about the PPB [5] of the same compound?
A: 80.3%

Q: With `Cc1cc2c(C(N)=O)c(N)n(-c3c(C)ccc(O)c3C)c2nc1C` [LUNRESERTIB] as the compound, how does the IC50 (Cytochrome P450 2D6) read?
A: > 30 µM

Q: What about the Activity [8] of the same compound?
A: Non-Toxic

Q: What about the fCmax [9] of the same compound?
A: 15.5 nM

Q: And the Activity (Cytochrome P450 3A4 [10])?
A: 12.5%

Q: What about the Papp [1] of the same compound?
A: 15.2 10^-6 cm/s

Q: What about the IC50 [11] of the same compound?
A: > 100 µM

Q: What about the EC50 ([12]; Homo sapiens, OVCAR-3, 10 h) of the same compound?
A: 0.0002 µM

Q: And the EC90 ([12]; route po, time <= 10 hrs)?
A: 0.011 µM

Q: What about the F ([3]; Sprague-Dawley) of the same compound?
A: 48%

Q: And the IC50 (Cytochrome P450 2C9)?
A: > 30 µM

Q: What about the CLH [4] of the same compound?
A: 3.2 µL/min

Q: What about the Activity (OVCAR-3 [13]) of the same compound?
A: Dde

Q: What about the Stability [14] of the same compound?
A: Stable

Q: And the Activity [15]?
A: Non-Toxic

Q: What about the F [16] of the same compound?
A: 37%

Q: And the Time (OVCAR-3 [17])?
A: 0 h

Q: What about the F [18] of the same compound?
A: 29%

Q: And the Activity [19]?
A: Non-Toxic

Q: With `NC(=O)c1c(N)n(-c2cccc3[nH]cnc23)c2nc3ccccc3nc12` as the compound, how does the IC50 [7] read?
A: > 20 µM

Q: With `NC(=O)c1c(N)n(-c2cccc3[nH]ccc23)c2nc3ccccc3nc12` as the compound, how does the IC50 [7] read?
A: > 20 µM

Q: Which IC50 (Cytochrome P450 2D6) does the source give for `Cc1ccc(O)c(C)c1-n1c(N)c(C(N)=O)c2nccnc21` here?
A: > 30 µM

Q: What about the Papp [1] of the same compound?
A: 19 10^-6 cm/s

Q: And the CL free [2]?
A: 81 mL/min/kg

Q: What about the F [3] of the same compound?
A: 56%

Q: What about the IC50 (Cytochrome P450 2C9) of the same compound?
A: > 30 µM

Q: And the CLH [4]?
A: < 3 µL/min

Q: And the PPB [5]?
A: 81%

Q: And the IC50 (Cytochrome P450 3A4 [6])?
A: > 30 µM

Q: For `Cc1ccc2[nH]ncc2c1-n1c(N)c(C(N)=O)c2nc3ccccc3nc21`, which IC50 (Wee1-like protein kinase) is on record?
A: 3.2 µM

Q: With `Cc1ccc(C(F)F)cc1-n1c(N)c(C(N)=O)c2nc3ccccc3nc21` as the compound, how does the IC50 [7] read?
A: > 20 µM

Q: With `Cc1ccc(O)cc1-n1c(N)c(C(N)=O)c2cc3ccccc3nc21` as the compound, how does the IC50 (Ephrin type-B receptor 3) read?
A: 0.007 µM

Q: With `Cc1ccc(O)c(C)c1-n1c(N)c(C(N)=O)c2nc3ccccc3nc21` as the compound, how does the IC50 (Wee1-like protein kinase) read?
A: 0.58 µM
